Where “and” joins values, the source holds several entries; their conditions need not be identical. Identical values can stand only once.
System: U2OS
Assay: Multiplex assay against U2OS
Type: toxicity, cell-based
Details: human
Outline: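 At seeding, live cells were stained with Hoechst33342, BioTracker Green Microtubule Cytoskeleton Dye, MitoTracker Red and Annexin V Alexa Fluor 680. After compound addition they were imaged on a CQ1 microscope at 37°C and 5% CO2, and CellPathfinder machine-learning gating sorted them into Hoechst high-intensity objects or normal cells, with normal cells further split into healthy, pyknosed or fragmented nuclei and pyknosed cells into mitotic or apoptotic. Tubulin, mitochondrial-mass and membrane-permeability phenotypes are given as per cents of cells with healthy nuclei.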

[1] = 12 h, 1 µM, compound concentration 1 uM
[2] = 12 h, 10 µM, compound concentration 10 uM
[3] = 24 h, 1 µM, compound concentration 1 uM
[4] = 24 h, 10 µM, compound concentration 10 uM
[5] = 48 h, 1 µM, compound concentration 1 uM
[6] = 48 h, 10 µM, compound concentration 10 uM

CN1[C@@H](CC(=O)c2ccccc2)CCC[C@H]1C[C@H](O)c1ccccc1.Cl [LOBELINE HYDROCHLORIDE]
Population Apoptotic (%) [1]: 43.24% and 34.78%
Population Fragmented Nuclei (%) [1]: 1.42% and 2.51%
Population Healthy Nuclei (%) [1]: 88.07% and 85.93%
Population Hoechst High Intensity Objects (%) [1]: 0%
Population Membrane Permeable-Phenotype (%) [1]: 0.97% and 2.34%
Population Mitochondria Different-Phenotype (%) [1]: 0% and 6.43%
Population Mitotic Cells (%) [1]: 56.76% and 65.22%
Population Normal (%) [1]: 100%
Population Pyknosed Nuclei (%) [1]: 10.51% and 11.56%
Population Tubulin-Different-Phenotype (%) [1]: 0.65% and 0.58%
Total Cell Count [1]: 352 and 199
Population Apoptotic (%) [2]: 42.42% and 20%
Population Fragmented Nuclei (%) [2]: 1.15% and 1.84%
Population Healthy Nuclei (%) [2]: 91.26% and 82.82%
Population Hoechst High Intensity Objects (%) [2]: 0%
Population Membrane Permeable-Phenotype (%) [2]: 1.76% and 8.15%
Population Mitotic Cells (%) [2]: 57.58% and 80%
Population Normal (%) [2]: 100%
Population Pyknosed Nuclei (%) [2]: 7.59% and 15.34%
Population Tubulin-Different-Phenotype (%) [2]: 4.03% and 5.19%
Total Cell Count [2]: 435 and 163
Population Apoptotic (%) [3]: 44.64% and 46.88%
Population Fragmented Nuclei (%) [3]: 0.81% and 1.97%
Population Healthy Nuclei (%) [3]: 87.88% and 85.43%
Population Hoechst High Intensity Objects (%) [3]: 0%
Population Membrane Permeable-Phenotype (%) [3]: 0.46% and 2.76%
Population Mitochondria Different-Phenotype (%) [3]: 0% and 6.91%
Population Mitotic Cells (%) [3]: 55.36% and 53.12%
Population Normal (%) [3]: 100%
Population Pyknosed Nuclei (%) [3]: 11.31% and 12.6%
Population Tubulin-Different-Phenotype (%) [3]: 0.69% and 0.92%
Total Cell Count [3]: 495 and 254
Population Apoptotic (%) [4]: 28.79% and 39.39%
Population Fragmented Nuclei (%) [4]: 0.84% and 0.51%
Population Healthy Nuclei (%) [4]: 88.01% and 82.74%
Population Hoechst High Intensity Objects (%) [4]: 0%
Population Membrane Permeable-Phenotype (%) [4]: 0.96% and 1.23%
Population Mitotic Cells (%) [4]: 71.21% and 60.61%
Population Normal (%) [4]: 100%
Population Pyknosed Nuclei (%) [4]: 11.15% and 16.75%
Population Tubulin-Different-Phenotype (%) [4]: 2.11% and 2.45%
Population Apoptotic (%) [5]: 42.67% and 32.61%
Population Fragmented Nuclei (%) [5]: 2.46% and 2.85%
Population Healthy Nuclei (%) [5]: 89.17% and 86.22%
Population Hoechst High Intensity Objects (%) [5]: 0%
Population Membrane Permeable-Phenotype (%) [5]: 0.75% and 0.83%
Population Mitochondria Different-Phenotype (%) [5]: 0.13% and 5.79%
Population Mitotic Cells (%) [5]: 57.33% and 67.39%
Population Normal (%) [5]: 100%
Population Pyknosed Nuclei (%) [5]: 8.37% and 10.93%
Population Tubulin-Different-Phenotype (%) [5]: 1.25% and 0.55%
Total Cell Count [5]: 896 and 421
Population Apoptotic (%) [6]: 41.41% and 48.72%
Population Fragmented Nuclei (%) [6]: 1.94% and 1.9%
Population Healthy Nuclei (%) [6]: 88.91% and 85.76%
Population Hoechst High Intensity Objects (%) [6]: 0%
Population Membrane Permeable-Phenotype (%) [6]: 1.66% and 1.85%
Population Mitochondria Different-Phenotype (%) [6]: 0.31% and 8.86%
Population Mitotic Cells (%) [6]: 58.59% and 51.28%
Population Normal (%) [6]: 100%
Population Pyknosed Nuclei (%) [6]: 9.15% and 12.34%
Population Tubulin-Different-Phenotype (%) [6]: 1.77% and 2.21%

COc1ccc2c(c1OCc1ccccc1)C[C@@H](C(=O)O)N(C(=O)C(c1ccccc1)c1ccccc1)C2 [OLODANRIGAN]
Population Apoptotic (%) [1]: 82% and 66%
Population Fragmented Nuclei (%) [1]: 31% and 18%
Population Healthy Nuclei (%) [1]: 59% and 75%
Population Hoechst High Intensity Objects (%) [1]: 2% and 3%
Population Membrane Permeable-Phenotype (%) [1]: 4% and 6%
Population Mitochondria Different-Phenotype (%) [1]: 0% and 4%
Population Mitotic Cells (%) [1]: 17% and 33%
Population Normal (%) [1]: 97% and 96%
Population Pyknosed Nuclei (%) [1]: 8% and 5%
Population Tubulin-Different-Phenotype (%) [1]: 1% and 2%
Total Cell Count [1]: 286 and 112
Population Apoptotic (%) [2]: 78% and 81%
Population Fragmented Nuclei (%) [2]: 30% and 26%
Population Healthy Nuclei (%) [2]: 64% and 63%
Population Hoechst High Intensity Objects (%) [2]: 1% and 0%
Population Membrane Permeable-Phenotype (%) [2]: 6% and 2%
Population Mitochondria Different-Phenotype (%) [2]: 1%
Population Mitotic Cells (%) [2]: 21% and 18%
Population Normal (%) [2]: 98% and 99%
Population Pyknosed Nuclei (%) [2]: 5% and 10%
Population Tubulin-Different-Phenotype (%) [2]: 2%
Total Cell Count [2]: 273 and 110
Population Apoptotic (%) [3]: 87% and 55%
Population Fragmented Nuclei (%) [3]: 25% and 18%
Population Healthy Nuclei (%) [3]: 64% and 74%
Population Hoechst High Intensity Objects (%) [3]: 0% and 2%
Population Membrane Permeable-Phenotype (%) [3]: 2% and 9%
Population Mitochondria Different-Phenotype (%) [3]: 0% and 6%
Population Normal (%) [3]: 99% and 97%
Population Pyknosed Nuclei (%) [3]: 10% and 6%
Population Tubulin-Different-Phenotype (%) [3]: 2% and 5%
Total Cell Count [3]: 311 and 143
Population Apoptotic (%) [4]: 83% and 50%
Population Fragmented Nuclei (%) [4]: 27% and 22%
Population Healthy Nuclei (%) [4]: 66% and 72%
Population Hoechst High Intensity Objects (%) [4]: 1% and 0%
Population Membrane Permeable-Phenotype (%) [4]: 4%
Population Mitochondria Different-Phenotype (%) [4]: 0% and 1%
Population Normal (%) [4]: 98% and 100%
Population Pyknosed Nuclei (%) [4]: 5% and 4%
Population Tubulin-Different-Phenotype (%) [4]: 1% and 2%
Total Cell Count [4]: 318 and 123
Population Apoptotic (%) [5]: 91% and 78%
Population Fragmented Nuclei (%) [5]: 22% and 14%
Population Healthy Nuclei (%) [5]: 70% and 77%
Population Hoechst High Intensity Objects (%) [5]: 3% and 4%
Population Membrane Permeable-Phenotype (%) [5]: 4% and 3%
Population Mitochondria Different-Phenotype (%) [5]: 1% and 3%
Population Mitotic Cells (%) [5]: 8% and 21%
Population Normal (%) [5]: 96% and 95%
Population Pyknosed Nuclei (%) [5]: 7%
Population Tubulin-Different-Phenotype (%) [5]: 2%
Total Cell Count [5]: 483 and 184
Population Apoptotic (%) [6]: 88% and 85%
Population Fragmented Nuclei (%) [6]: 20% and 18%
Population Healthy Nuclei (%) [6]: 71% and 77%
Population Hoechst High Intensity Objects (%) [6]: 1%
Population Membrane Permeable-Phenotype (%) [6]: 5% and 7%
Population Mitochondria Different-Phenotype (%) [6]: 1% and 6%
Population Mitotic Cells (%) [6]: 11% and 14%
Population Normal (%) [6]: 98%
Population Pyknosed Nuclei (%) [6]: 8% and 4%
Population Tubulin-Different-Phenotype (%) [6]: 3% and 5%
Total Cell Count [6]: 451 and 163

Reference: ChEMBL document CHEMBL5724801, “EUbOPEN Chemogenomics Library - Multiplex” (2024)
